Compounds with a hit are over-represented: about 3.5% of the library has one in this group of screens.
MrgX1 ag = agonists of human MrgX1 receptor, primary screen, HEK293 cells, Fluo-4 calcium flux. Mas-related G-protein coupled receptor member X1 (Homo sapiens), Q96LB2. B-score at 10 µM. Fluo-4 calcium fluorescence, agonist mode; active compounds read high. 0.44% of 310,000 active. AID 588627, 2011;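 active means calcium response B-score plate-corrected fluorescence ratio at least 3 library SD, with starting fluorescence B-score inside 5 SD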
Target sequence (Q96LB2 whole entry, looked up): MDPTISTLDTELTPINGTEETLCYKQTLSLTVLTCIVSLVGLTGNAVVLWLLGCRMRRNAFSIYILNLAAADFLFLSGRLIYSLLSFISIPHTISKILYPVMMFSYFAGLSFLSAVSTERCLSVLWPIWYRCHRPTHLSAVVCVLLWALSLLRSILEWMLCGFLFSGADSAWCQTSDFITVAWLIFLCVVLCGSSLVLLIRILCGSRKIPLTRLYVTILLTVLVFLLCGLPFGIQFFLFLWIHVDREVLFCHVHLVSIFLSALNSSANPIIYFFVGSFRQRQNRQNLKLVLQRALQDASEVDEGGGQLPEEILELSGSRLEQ
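System: HEK293 cells stably expressing human MrgX1 receptor; Dosing: test compound in the initial addition of three; Schedule: overnight plating, then 30 min 37 °C plus 30 min room-temperature dye loading; Detection: kinetic calcium dye fluorescence, Fluo-4 NW; Controls: per-plate positive and negative controls for Z′ factor.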
RGS4 pot = RGS4 potentiators or activators, primary screen, cell-based, HEK293 M3R inducible RGS4, calcium flux; carbachol calcium flux Fluo4; active compounds read low; 0.92% of 310,000 active; B-score at 10 µM;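 active means B-score of the integrated calcium signal more than 4 SD below the library mean, with starting fluorescence not abnormally high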;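 further: negative B-score means reduced calcium response which marks RGS4 activation or potentiation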
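Reagent: ECmax carbachol challenge; Test system: M3R-expressing HEK293 line, RGS4 induced by doxycycline; Schedule: overnight RGS4 induction, 30 min dye load 37 °C, 20 min compound RT; Detection: calcium dye Fluo4 fluorescence; Read-out: Agonist-evoked peak-minus-minimum fluorescence over baseline, integrated ratio, B score.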
RGS4 block = RGS4 inhibitors, primary screen, cell-based, HEK293 M3R inducible RGS4, calcium flux. Regulator of G-protein signaling 4 (Homo sapiens), P49798. Fluo-4 calcium flux; active compounds read high; triggered by carbachol at its EC20. B-score at 10 µM. 0.45% of 310,000 active. AID 463165, 2010;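 active means B-score, a plate-corrected calcium signal, over three deviations above library mean, with baseline fluorescence within five deviations of library mean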;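 further: RGS4 expression induced by doxycycline in cells with stable M3 receptor; B-score is computed from the integrated fluorescence ratio over baseline after carbachol; higher B-score means a larger calcium signal and so more RGS4 inhibition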
Target sequence (P49798 whole entry, looked up): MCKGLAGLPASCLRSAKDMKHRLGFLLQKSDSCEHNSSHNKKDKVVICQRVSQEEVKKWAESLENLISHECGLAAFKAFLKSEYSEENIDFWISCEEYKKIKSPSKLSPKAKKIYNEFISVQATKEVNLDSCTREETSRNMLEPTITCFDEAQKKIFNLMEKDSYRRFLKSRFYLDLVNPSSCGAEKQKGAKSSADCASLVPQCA
MrgX1 PAM = positive allosteric modulators of MrgX1, primary screen, HEK293 cells, Fluo-4 calcium flux; Mas-related G-protein coupled receptor member X1 (Homo sapiens), Q96LB2; FDSS; active compounds read high; B-score at 10 µM; 0.63% of 310,000 active;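 active means plate-corrected calcium response at least 3 library SD above typical, normal starting fluorescence, not activating the receptor alone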;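 further: compound read alongside a low EC10 to EC30 dose of BAM8-22 agonist; peak minus trough fluorescence over baseline measured at the second addition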
MrgX1 antagonist = antagonists of human MrgX1 receptor, primary screen, HEK293 cells, Fluo-4 calcium flux | 1.3% of 310,000 active | BAM8-22 antagonism; active compounds read low | Mas-related G-protein coupled receptor member X1 (Homo sapiens), Q96LB2 | B-score at 10 µM | AID 588676, 2011;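 active means calcium-response B-score plate-corrected more than 3 library SD below zero, starting fluorescence within 5 deviations, no agonist response on first addition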;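 further: peak minus trough fluorescence over baseline after final BAM8-22 challenge near maximal dose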
MrgX1 ant reconf = MrgX1 receptor antagonists, duplicate retest, confirmation, HEK293 cells, Fluo-4 calcium flux; AID 602420, 2012; remaining BAM8-22 calcium response % of control (active compounds read low), % at 10 µM; BAM8-22 calcium flux; active compounds read low; shares compounds with MrgX1 antagonist; 19% of 2,300 active;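 active means remaining agonist calcium response no higher than 100% minus 3 SD of agonist-only control wells, with starting fluorescence near control levels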;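 further: agonist BAM8-22 given at a near maximal EC90 to ECmax level; peak minus minimum fluorescence divided by baseline after agonist addition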
HEK293 Ca flux = nonspecific calcium signal in parental HEK293, confirmation, counter-screen for MrgX1 antagonist project, parental HEK293 cells, Fluo-4 calcium flux; shares compounds with MrgX1 antagonist; Fluo-4 calcium fluorescence, FDSS; fluorescence ratio F(max-min)/F0 at 10 µM; 2% of 4,000 active;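 active means duplicate-averaged calcium fluorescence ratio at least three times the standard deviation of buffer wells, a nonspecific response in parental cells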
HEK293 Ca counter = calcium response in parental HEK293 cells, primary screen, counter-screen for MrgX1 allosteric activator project, cell-based, Fluo-4 calcium flux, duplicate | shares compounds with MrgX1 antagonist | Fluo-4 fluorescence ratio; active compounds read high | fluorescence ratio F(max-min)/F0 at 10 µM | 0.4% of 4,000 active;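 active means calcium fluorescence ratio, averaged over duplicates, at least 3 SD of the buffer-well ratio, meaning a nonspecific response in receptor-free cells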;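 further: untransfected parental HEK293 lacking MrgX1 used as counterscreen for MrgX1 allosteric activators; fluorescence change taken during the second addition on a kinetic imager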
HEK293 Ca cntr2 = calcium response in parental HEK293 cells, primary screen, counter-screen for MrgX1 agonist project, cell-based, Fluo-4 calcium flux, duplicate, agonist mode | shares compounds with MrgX1 antagonist | Fluo-4 calcium fluorescence (FDSS); active compounds read high | fluorescence ratio F(max-min)/F0 at 10 µM | 8.7% of 4,000 active | AID 624115, 2012;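 active means calcium fluorescence ratio at least three times the spread of buffer wells, meaning a non-specific response in parental cells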
* marks the source's active call; other numbers are inactive results; i = inactive; / = no result shown.

SMILES	MrgX1 ag	RGS4 pot	RGS4 block	MrgX1 PAM	MrgX1 antagonist	MrgX1 ant reconf	HEK293 Ca flux	HEK293 Ca counter	HEK293 Ca cntr2
CCOC(=O)CNC(=O)CSc1nnc(NC(=O)c2ccc(S(=O)(=O)N3CCOCC3)cc2)s1	i	i	i	i	i	/	/	/	/
O=C(O)c1ccc2c(=O)n3c(nc2c1)/C(=C/c1cccc(O)c1)CC3	i	i	i	i	i	/	/	/	/
Cc1ccc2nc(-c3ccncc3)c(NC3CCCC3)n2c1	i	i	i	i	i	/	/	/	/
Cc1ccc(SCCN2CCN(CC(C)C)CCC2=O)cc1	/	i	i	/	/	/	/	/	/
O=C(CCS(=O)(=O)c1ccccc1)Nc1cccc(-c2nc3ccccc3s2)c1	i	i	i	i	-6.2*	84%*	i	i	i
COc1cc(OC)cc(C(=O)NC(=S)Nc2ccc(NC(=O)c3ccco3)cc2)c1	i	i	i	i	-5.1*	i	i	i	i
CC1CC(C)CN(C(=S)Nc2ccc(SC(F)F)cc2)C1 (stereo not drawn)	i	i	i	i	-5*	i	i	i	i
CC(C)(C)c1ccc(C(=O)N2CCCN(c3ccc([N+](=O)[O-])cn3)CC2)cc1	i	i	i	i	i	/	/	/	/
COc1ccccc1N1CCN(C(=O)C(F)F)CC1	i	i	i	i	-6.8*	i	i	i	i
COc1ccc(/C=C/C(=O)Oc2cccc(/C=N/NC(=O)c3cccc(F)c3)c2)cc1	i	i	i	i	i	/	/	/	/
CCOC(=O)c1cnc(SC)nc1Oc1cccc(NS(=O)(=O)c2ccc(F)cc2)c1	i	i	i	i	-6.8*	i	i	i	i
CC(NC(=O)NC(N)=O)(C(F)(F)F)C(F)(F)F	i	i	i	i	-5.2*	i	i	i	i
Cc1nn(C)c(C)c1S(=O)(=O)NC1CCCC1	i	i	i	i	i	/	/	/	/
Cc1ccc(NC(=O)Nc2cccnc2)cc1Cl	i	i	i	i	-4.7*	80%*	i	i	i
CC(=O)Nc1cccc(C(=O)OC(C)C(=O)NC(=O)NC2CCCCC2)c1 (stereo not drawn)	i	i	i	i	-9.9*	i	i	i	i
Cc1nc2ccc(NC(=O)COc3ccccc3F)cc2s1	i	i	i	i	-5.8*	80%*	i	i	i
COc1ccc(C(O)(C(C)C)C(CN2CCOCC2)c2ccc(Cl)cc2)cc1 (stereo not drawn)	i	i	i	i	i	/	/	/	/
Cc1ccc2c(c1)[nH]c1c(N3CCN(Cc4ccccc4)CC3)ncnc12	i	i	i	i	i	/	/	/	/
COc1ccc2cc(C(=O)C3CCCN(C(=O)C4=NN(C)C(=O)CC4)C3)ccc2c1 (stereo not drawn)	i	i	i	i	i	/	/	/	/
O=C(COc1ccccc1)N1CCN=C1SCc1cccnc1	i	i	i	i	i	/	/	/	/
Cc1ccc(Cl)cc1NC(=O)CC1NCCNC1=O (stereo not drawn)	i	i	i	i	i	/	/	/	/
NC(=O)c1ccc(NC(=O)CCc2nc3sc4c(c3c(=O)[nH]2)CCCC4)cc1	i	i	i	i	i	/	/	/	/
COc1ccc(CNc2nc(-c3ccccc3)nn2C(=O)c2cccs2)cc1	i	i	i	i	-4.9*	i	i	i	55*
Cc1ccc(S(=O)(=O)N(C)C)cc1NC(=O)Cn1c(CN2CCOCC2)nc2ccccc2c1=O	i	i	i	i	-4.9*	i	i	i	i
COc1ccc(S(=O)(=O)n2ccc(C(C)Oc3ccc(-c4ccccc4)c(F)c3)n2)cc1 (stereo not drawn)	i	i	i	i	-6.6*	i	i	i	i
SMILES	MrgX1 ag	RGS4 pot	RGS4 block	MrgX1 PAM	MrgX1 antagonist	MrgX1 ant reconf	HEK293 Ca flux	HEK293 Ca counter	HEK293 Ca cntr2
COc1cccc(NC(=O)CN(C)C(=O)c2cccnc2Sc2ccc(C)c(C)c2)c1	i	i	i	i	-7.2*	i	i	i	i
CCOC(=O)/C(C#N)=C/c1cn(CCC(=O)O)nc1-c1ccc(OC)cc1	i	i	i	i	i	/	/	/	/
CCN1N=C(c2ccccc2)Cn2c1nc1ccccc12	i	i	i	i	i	/	/	/	/
CC(=O)N=c1sc2ccccc2n1C	i	i	i	i	i	/	/	/	/
c1ccc(CN2CCN(c3cnc4ccccc4n3)CC2)cc1	i	i	i	i	-8.8*	i	i	i	i
COc1ccccc1N1CCN(C(=O)CN(c2ccc(C)c(C)c2)S(C)(=O)=O)CC1	i	i	i	i	-4.8*	i	i	i	i
O=C(NC1CCN(C(=O)N2CCOCC2)CC1)c1ccccc1	i	i	i	i	i	/	/	/	/
CC(=O)c1ccc(NC(=O)CS(=O)(=O)c2cn(CC(=O)N3CCOCC3)c3ccccc23)cc1	i	i	i	i	i	/	/	/	/
COc1ccc(S(=O)(=O)N2CCN(C(=O)c3ccc([N+](=O)[O-])o3)CC2)cc1	i	i	i	i	i	/	/	/	/
NCCCC[C@@H](C(=O)N1CCNCC1)n1cc(CN)nn1	i	/	/	i	-7.1*	i	i	i	i

Compound activity as filed in PubChem.
